High-throughput results from PubChem.
Compounds with a hit are over-represented: about 2.6% of the library has one in this group of screens.
VIM-2 inh: inhibitors of Pseudomonas aeruginosa VIM-2 metallo-beta-lactamase; purified VIM-2, nitrocefin hydrolysis, epi-absorbance fluorescence; inhibition, % at 5.6 µM; 290,000 compounds, 0.89% hits; AID 1527;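 active = inhibition above the mean of all tested compounds plus 3 SD, cutoff set per screening run, cut at about 7.5% in these data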;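 also: red hydrolysis product quenches plate fluorescence so inhibitors raise well fluorescence; 0% = enzyme with DMSO and 100% = DMSO without enzyme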
Runt-SMMHC FRET: Runt domain-CBFb-SMMHC interaction inhibition; Q01196+Q13951; Cerulean-Runt/Venus-CBFb-SMMHC FRET ratio 530/480, 1 h; inhibition, % at 20 µM; 220,000 compounds, 0.74% hits;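 active = mean inhibition across duplicate retests at 20 µM reaching about 50%, limit read from the data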;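 also: 0% = DMSO wells and 100% = wells with excess untagged CBFb-SMMHC; inhibitors lower the FRET ratio by blocking Runt binding to CBFb-SMMHC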
IMP-1 inh-1: blocks Pseudomonas aeruginosa IMP-1 metallo-beta-lactamase; 290,000 compounds, 0.45% hits; purified IMP-1, nitrocefin hydrolysis, epi-absorbance fluorescence; inhibition, % at 5.6 µM;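 active = inhibition above the mean plus 3 SD of all compounds in the same screening run, cut at about 4.5% in these data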;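 also: 0% = IMP-1 with DMSO and 100% = DMSO wells lacking enzyme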
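System – purified recombinant IMP-1 beta-lactamase · Input – IMP-1 dispensed at 0.2 nM · Timing – 15 min preincubation plus 25 min reaction at 25 °C · Signal – Epi-absorbance fluorescence, 480 nm excitation, 530 nm emission · Measure – percent IMP-1 inhibition derived from blank-referenced optical density · Controls – Enzyme-plus-DMSO low control, enzyme-free DMSO high control · Replication – singlicate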
Runt-CBFb FRET: blocks binding of human RUNX1 Runt domain to CBFb | Cerulean-Runt/Venus-CBFb FRET ratio 530/480, 1 h | Q01196+Q13951 | inhibition, % at 20 µM | 220,000 compounds, 0.46% hits | AID 1496;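 active = inhibition over about 50% at 20 µM in the single-dose screen, limit read from the data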;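 also: 0% = DMSO wells and 100% = excess unlabeled CBFb competitor control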
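test system = Cerulean-Runt domain fusion protein, energy donor | probe or stimulus = Venus-CBFb binding partner, 100 nM | incubation = two 1 h room-temperature incubations shielded from light | detection = fluorescence energy transfer, 422 nm excitation, 530/480 nm emission | measure = loss of energy transfer signal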
RanGTP-Impb inh: inhibitors of RanGTP-importin-beta interaction, primary screen, biochemical, FRET, CFP-Ran, YFP-importin-beta, homogeneous; cell-free CFP-Ran/YFP-importin-beta FRET ratio; inhibition, % (test concentration not listed); 300,000 compounds, 1.1% hits;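 active = more than half of the replicate wells show a fall in the fluorescence ratio signal beyond about 16%, limit read from the data, passing the limit was not always enough; inconclusive = exactly half of the replicate wells pass the set limit; inactive = fewer than half of replicates pass the limit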;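 also: 0% = DMSO wells and 100% = Ran loaded with GDP instead of GTP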
IMP-1 inh-2: selectivity counter-screen for VIM-2 inhibitors: IMP-1 metallo-beta-lactamase inhibitors | inhibition, % at 5.6 µM | 1,300 tested, under 10 active | shares compounds with VIM-2 inh | purified IMP-1, nitrocefin hydrolysis, epi-absorbance fluorescence; call rule not given here;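 also: 0% = enzyme with vehicle and 100% = vehicle without enzyme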
VIM-2 FRET inh: VIM-2 FRET inhibition, artifact counter-screen | shares compounds with VIM-2 inh | purified VIM-2, CCF2 FRET substrate hydrolysis | inhibition, % at 5.6 µM | 1,300 compounds, 23% hits;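 active = inhibition above the mean of all tested compounds plus 3 SD, cut at about 19% in these data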;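 also: 0% = VIM-2 plus DMSO and 100% = no enzyme wells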
TEM-1 inh: TEM-1 inhibition, counter-screen for VIM-2 inhibitors. shares compounds with VIM-2 inh. Purified TEM-1, nitrocefin hydrolysis, epi-absorbance fluorescence. inhibition, % at 5.6 µM. 1,300 compounds, 3% hits;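 active = inhibition above that campaign's mean inhibition plus 3 SD, cut at about 0.46% in these data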;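 also: 0% = TEM-1 with DMSO and 100% = TEM-1 with 100 µM potassium clavulanate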
Target sequence (P62593 whole entry, looked up): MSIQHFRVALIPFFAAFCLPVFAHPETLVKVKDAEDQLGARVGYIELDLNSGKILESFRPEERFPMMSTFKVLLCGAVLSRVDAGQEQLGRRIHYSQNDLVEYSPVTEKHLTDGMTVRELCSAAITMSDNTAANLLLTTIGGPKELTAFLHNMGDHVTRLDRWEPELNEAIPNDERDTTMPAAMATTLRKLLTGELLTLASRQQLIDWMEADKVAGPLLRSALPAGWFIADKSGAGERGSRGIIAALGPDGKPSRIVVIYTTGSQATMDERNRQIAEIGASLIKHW
VIM-2 confirm 2: confirmation of P. aeruginosa VIM-2 metallo-beta-lactamase inhibitors. shares compounds with VIM-2 inh. inhibition, % at 5.6 µM. purified VIM-2, nitrocefin hydrolysis, epi-absorbance. 1,300 compounds, 96% hits;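 active = inhibition of the VIM-2 beta-lactamase enzyme above about 11% from the earlier first-round screen, limit read from the data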;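 also: 0% = VIM-2 with DMSO and 100% = buffer wells without enzyme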
The depositor's hits bear a star; ? = inconclusive; · = not tested or not shown.

SMILES	VIM-2 inh	Runt-SMMHC FRET	IMP-1 inh-1	Runt-CBFb FRET	RanGTP-Impb inh	IMP-1 inh-2	VIM-2 FRET inh	TEM-1 inh	VIM-2 confirm 2
CCN1/C(=C/C=C/C=C/c2sc3ccccc3[n+]2CC)Sc2ccccc21	1	20	3	17	0	·	·	·	·
CCc1cc(=O)oc2c3c(cc(OCC(=O)NCc4ccncc4)c12)OC(C)(C)CC3	16*	·	-2	·	1	-2	-2	-1	27*
CCn1c(N2CCN(C(=O)c3ccco3)CC2)nc2ccccc21	-1	·	-1	·	1	·	·	·	·
O=C(O)Cn1cccc1C(=O)c1ccccc1	33*	1	-3	·	2	-2	49*	-4	30*
CCOC(=O)c1ccccc1N/C=C1\CCCCC1=O	14*	3	-3	-3	?	-2	24*	-4	27*
Oc1ccc(Oc2ccc3c(C(F)(F)F)cc(C(F)(F)F)nc3n2)cc1	13*	-8	-1	-3	?	-3	-1	-6	28*
Cc1ccc(C)c(C(=O)NC(C)c2ccc(-n3ccnc3)cc2)c1 (stereo not given)	-2	·	-3	·	-2	·	·	·	·
Cn1c(C(=O)NCCN2CCc3ccccc3C2)cc2c(=O)n(C)c3ccccc3c21	19*	-2	0	0	-3	-3	-1	-7	28*
Cc1coc2cc3oc(=O)c(CCC(=O)NCCN4CCOCC4)c(C)c3cc12	4	·	1	·	5	·	·	·	·
O=C(NCc1cccnc1)c1cccn2c(=O)c3sccc3nc12	26*	-7	-1	0	-3	-3	-1	-9	51*
COC(=O)c1ccc(NC(=O)CN2C(=O)CC(C)S(=O)(=O)c3ccccc32)cc1 (stereo not given)	0	·	1	·	-2	·	·	·	·
COc1ccc(/C=N/N(C)C2=NCCN2)c(OC)c1OC	0	·	-3	·	3	·	·	·	·
CCOc1ccc(OCC(=O)Nc2ccc(S(=O)(=O)Nc3cc(C)nc(C)n3)cc2)cc1	-3	-4	-4	2	2	·	·	·	·
Cc1nn(CCc2n[nH]c(=S)n2-c2cccc(Cl)c2)c(C)c1[N+](=O)[O-]	17*	8	-6	7	-1	-3	48*	-7	30*
CCCCn1c(-c2nn(C)cc2Cl)n[nH]c1=S	39*	8	-2	7	1	-2	66*	-8	48*
CC1CCCCC1n1c(-c2cccnc2)n[nH]c1=S (stereo not given)	19*	9	-2	4	4	-3	49*	-7	32*
COc1ccc2oc(=N)c(C(=O)Nc3ccc(C)cc3)cc2c1	-3	·	-3	·	-2	·	·	·	·
Cc1ccc(C)c(N(CC(=O)NCCc2ccccc2)C(=O)CCC(=O)Nc2ccccn2)c1	-2	·	-4	·	2	·	·	·	·
CCN1CCN(c2ccc(NC(=O)c3ccc(Br)o3)cc2)CC1	15*	·	-1	·	-4	-3	-2	-4	24*
NC(=O)Nc1ccc(C(=O)OCC(=O)Nc2ccc(Cl)cn2)cc1	1	-4	2	-2	-1	·	·	·	·
CCOC(=O)/C=C1\SCC(=O)N1CC(=O)NC(c1ccccc1)c1ccccc1	-2	0	-2	-5	-3	·	·	·	·
Cc1cc(C)n(-c2nc(SCC(=O)O)c3c4c(sc3n2)COC(C)(C)C4)n1	15*	2	-4	2	10	-5	39*	-7	23*
CCOC(=O)CCCCCN1C(=O)c2cccc3cccc(c23)C1=O	5	·	0	·	2	·	·	·	·
CN1CCN(c2ccccc2NC(=O)c2sc3ccccc3c2Cl)CC1	16*	-1	-2	-2	1	-2	0	-7	39*
Cc1cc(C)n(Cc2cccc(C(=O)N/N=C/c3ccncc3)c2)n1	0	·	-2	·	-2	·	·	·	·
SMILES	VIM-2 inh	Runt-SMMHC FRET	IMP-1 inh-1	Runt-CBFb FRET	RanGTP-Impb inh	IMP-1 inh-2	VIM-2 FRET inh	TEM-1 inh	VIM-2 confirm 2
S=c1[nH]nc(-c2cccnc2)n1C1CCCCC1	16*	3	-5	7	0	-3	45*	-8	26*
O=C(NCc1ccccc1)C(c1ccc(O)cc1)N(C(=O)c1cnccn1)c1ccccc1 (stereo not given)	-4	·	-2	·	-1	·	·	·	·
O=C(O)c1ccccc1C(=O)c1cccc2ccccc12	31*	·	-3	·	-14	-3	54*	-5	35*
O=C(CCNS(=O)(=O)c1ccccc1)N1CCN(C(c2ccccc2)c2ccccc2)CC1	-1	·	-3	·	3	·	·	·	·
Cc1c(OCC(=O)NCCCn2ccnc2)ccc2c3c(c(=O)oc12)CCC3	48*	·	-1	·	0	-3	-8	-13	58*
C=CCn1c(-c2ccccc2)nc(=S)c2c1CCCC2	1	-1	-3	0	3	·	·	·	·
O=C(CN1CCCCCC1)Nc1cc(C(F)(F)F)ccc1Cl	0	1	-2	-2	5	·	·	·	·
CCN1CCN(c2nc3ccccc3nc2C(C#N)C(=O)OC2CCCCC2)CC1 (stereo not given)	3	38	-3	18	·	·	·	·	·
CCOC(=O)C(=CNc1ccc(NC2=NCC(C)S2)cc1)C(=O)OCC (stereo not given)	28*	1	-2	-5	4	-2	-7	-6	44*
CCc1nnc(NC(=O)c2cc(Cl)ccn2)s1	1	·	-3	·	3	·	·	·	·
CC(C)(C)C(=O)Nc1nnc(CSCc2ccccc2F)s1	26*	3	-4	-1	6	-3	65*	-5	48*
CCC1CCCCN1CCCNC(=O)c1cc2c(=O)oc3ccc(C)cc3c2s1 (stereo not given)	12*	·	0	·	5	-3	5	-10	17*
Cn1c(NN)nc2c1c(=O)n(Cc1ccccc1)c(=O)n2C	-8	·	-7	·	-4	·	·	·	·
Cc1ccc(/C=C2/NC(=O)N(Cc3ccccc3)C2=O)o1	1	25	-1	28	-1	·	·	·	·
Cc1oc2ccc(Br)cc2c(=O)c1-c1nn[nH]n1	21*	-4	-3	1	-3	-1	41*	4.2*	27*
